Assay results: ChEMBL document CHEMBL1140859, “Design and synthesis of some thiazolyl and thiadiazolyl derivatives of antipyrine as potential non-acidic anti-inflammatory, analgesic and antimicrobial agents” (Bioorg Med Chem, 2009)
Converted amounts (≈) assume the structure as drawn.

Experiments:
Klebsiella pneumoniae = assay: Antimicrobial activity against Klebsiella pneumoniae clinical isolate after 24 hrs by twofold serial dilution method; assay type: functional
Procedure, shortened: (§1)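 Broth microdilution in Müller–Hinton broth on compounds with agar-diffusion inhibition zones ≥14 mm (disks with 1 mg/mL in DMSO, 37 °C, 24 h, triplicate).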

Rattus norvegicus [1] = assay: Toxicity in Albino rat assessed as induction of gastric ulceration at 300 mg/kg, po twice a day after 2 hrs; assay type: organism-based, Stomach; set-up: dose 300 mg/kg, route oral; settings: in vivo
Procedure, shortened: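 Male albino rats (180–200 g), five per group, fasted 12 h with water ad libitum. Oral dosing at 300 mg/kg; the results text gives two doses at a 2 h interval, while the methods give two equal doses at 0 and 12 h over three days. Controls received 1% gum acacia orally. Rats were killed with ether 6 h after the last dose, and stomachs were inspected grossly for ulceration and hyperemia.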

Rattus norvegicus [2] = assay: Analgesic activity in Albino rat assessed as tail withdrawal response at 20 mg/kg, po after 2 hrs; assay type: functional
Procedure, shortened: (§2)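 Male albino rats, 120–150 g, groups of five plus untreated control; test compounds 20 mg/kg po, diclofenac Na 10 mg/kg po. Tail immersed in 55 °C water; withdrawal reaction time read 1, 2 and 3 h after dosing; percentage increase in reaction time over basal computed; mean ± SE of five animals.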

Bacillus subtilis = assay: Antimicrobial activity against Bacillus subtilis NRRL B-14819 after 24 hrs by twofold serial dilution method; assay type: functional; procedure, shortened: as §1
Rattus norvegicus [3] = assay: Antiinflammatory activity against turpentine oil-induced granuloma pouch in anaesthetized Albino rat sub-acute inflammatory model at 20 mg/kg, po 1 hr before turpentine oil challenge for 7 days assessed after 8 days; assay type: functional
Procedure, shortened: (§3)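 Dorsal subcutaneous pouch made in ether-anaesthetised rats with 2 mL air, then 0.5 mL turpentine oil. Test compounds 20 mg/kg po, diclofenac Na 10 mg/kg po, started 1 h before turpentine and continued 7 days. Exudate aspirated on day 8 under anaesthesia; volume measured; % inhibition = (Vcontrol − Vtreated)/Vcontrol × 100; N = 5.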

Rattus norvegicus [4] = assay: Analgesic activity in Albino rat assessed as tail withdrawal response at 20 mg/kg, po after 3 hrs; assay type: functional; procedure, shortened: as §2
Rattus norvegicus [5] = assay: Antiinflammatory activity against formalin-induced paw edema in anaesthetized Albino rat sub-acute inflammatory model at 20 mg/kg, po measured on day 1; assay type: functional
Procedure, shortened: (§4)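 Sub-acute paw edema: test compounds 20 mg/kg po daily for 7 days, diclofenac Na 10 mg/kg po; 0.1 mL 2% formalin injected subplantar into left hind paw under light ether anaesthesia on days 1 and 3, 1 h after dosing. Paw volume measured on day 1 and day 8; % anti-inflammatory activity; N = 5 rats.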

Rattus norvegicus [6] = assay: Antiinflammatory activity against formalin-induced paw edema in anaesthetized Albino rat acute inflammatory model at 20 mg/kg, po dosed 1 hr before formalin challenge assessed after 3 hrs; assay type: functional
Procedure, shortened: (§5)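 Rats in groups of five plus control; test compounds 20 mg/kg po, diclofenac Na 10 mg/kg po, given 1 h before 0.1 mL 2% formalin injected subplantar into left hind paw under light ether anaesthesia. Paw volume by water plethysmometer at 0 and 1, 2, 3, 4 h after formalin; % anti-inflammatory activity versus control; mean ± SE, N = 5.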

Rattus norvegicus [7] = assay: Analgesic activity in Albino rat assessed as tail withdrawal response at 20 mg/kg, po after 1 hr; assay type: functional; procedure, shortened: as §2
Pseudomonas aeruginosa = assay: Antimicrobial activity against Pseudomonas aeruginosa ATCC 27853 after 24 hrs by twofold serial dilution method; assay type: functional; settings: ATCC 27853, 24 h; procedure, shortened: as §1
Escherichia coli = assay: Antimicrobial activity against Escherichia coli ATCC 25922 after 24 hrs by twofold serial dilution method; assay type: functional; settings: ATCC 25922, 24 h; procedure, shortened: as §1
[8] = Acute toxicity in Albino rat after 24 hrs; assay type: organism-based; settings: in vivo, read-out: ALD50
Procedure, shortened: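 Male rats, 180–200 g, groups of five, fasted 24 h before dosing; compounds given orally in graded doses of 0.1–3.0 g/kg; mortality recorded at each dose level after 24 h to estimate approximate acute lethal dose (ALD50).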

Staphylococcus aureus = assay: Antimicrobial activity against Staphylococcus aureus ATCC 6538 after 24 hrs by twofold serial dilution method; assay type: functional; settings: ATCC 6538, 24 h; procedure, shortened: as §1
Micrococcus luteus = assay: Antimicrobial activity against Micrococcus luteus ATCC 21881 after 24 hrs by twofold serial dilution method; assay type: functional; settings: ATCC 21881, 24 h; procedure, shortened: as §1
Rattus norvegicus [9] = assay: Antiinflammatory activity against formalin-induced paw edema in anaesthetized Albino rat acute inflammatory model at 20 mg/kg, po dosed 1 hr before formalin challenge assessed after 4 hrs; assay type: functional; procedure, shortened: as §5
Rattus norvegicus [10] = assay: Antiinflammatory activity against formalin-induced paw edema in anaesthetized Albino rat sub-acute inflammatory model at 20 mg/kg, po for 7 days measured on day 8; assay type: functional; procedure, shortened: as §4
Rattus norvegicus [11] = assay: Antiinflammatory activity against formalin-induced paw edema in anaesthetized Albino rat acute inflammatory model at 20 mg/kg, po dosed 1 hr before formalin challenge assessed after 1 hr; assay type: functional; procedure, shortened: as §5
Rattus norvegicus [12] = assay: Antiinflammatory activity against formalin-induced paw edema in anaesthetized Albino rat acute inflammatory model at 20 mg/kg, po dosed 1 hr before formalin challenge assessed after 2 hrs; assay type: functional; procedure, shortened: as §5
Rattus norvegicus [13] = assay: Antiinflammatory activity against formalin-induced paw edema in anaesthetized Albino rat sub-acute inflammatory model at 10 mg/kg, po measured on day 1; assay type: functional; procedure, shortened: as §4
Rattus norvegicus [14] = assay: Analgesic activity in Albino rat assessed as tail withdrawal response at 10 mg/kg, po after 2 hrs; assay type: functional; procedure, shortened: as §2
Rattus norvegicus [15] = assay: Antiinflammatory activity against turpentine oil-induced granuloma pouch in anaesthetized Albino rat sub-acute inflammatory model at 10 mg/kg, po 1 hr before turpentine oil challenge for 7 days assessed after 8 days; assay type: functional; procedure, shortened: as §3
Rattus norvegicus [16] = assay: Antiinflammatory activity against formalin-induced paw edema in anaesthetized Albino rat acute inflammatory model at 10 mg/kg, po dosed 1 hr before formalin challenge assessed after 4 hrs; assay type: functional; procedure, shortened: as §5
Rattus norvegicus [17] = assay: Antiinflammatory activity against formalin-induced paw edema in anaesthetized Albino rat acute inflammatory model at 10 mg/kg, po dosed 1 hr before formalin challenge assessed after 3 hrs; assay type: functional; procedure, shortened: as §5
Rattus norvegicus [18] = assay: Antiinflammatory activity against formalin-induced paw edema in anaesthetized Albino rat acute inflammatory model at 10 mg/kg, po dosed 1 hr before formalin challenge assessed after 1 hr; assay type: functional; procedure, shortened: as §5
Rattus norvegicus [19] = assay: Antiinflammatory activity against formalin-induced paw edema in anaesthetized Albino rat acute inflammatory model at 10 mg/kg, po dosed 1 hr before formalin challenge assessed after 2 hrs; assay type: functional; procedure, shortened: as §5
Rattus norvegicus [20] = assay: Antiinflammatory activity against formalin-induced paw edema in anaesthetized Albino rat sub-acute inflammatory model at 10 mg/kg, po for 7 days measured on day 8; assay type: functional; procedure, shortened: as §4
Rattus norvegicus [21] = assay: Analgesic activity in Albino rat assessed as tail withdrawal response at 10 mg/kg, po after 1 hr; assay type: functional; procedure, shortened: as §2
Rattus norvegicus [22] = assay: Analgesic activity in Albino rat assessed as tail withdrawal response at 10 mg/kg, po after 3 hrs; assay type: functional; procedure, shortened: as §2

In the case of `Cc1c(NC(=O)/C(C#N)=C2\SCC(=O)N2c2ccccc2)c(=O)n(-c2ccccc2)n1C`, the MIC (Klebsiella pneumoniae) is reported as 50 µg/mL (≈ 112 µM), the Activity (Rattus norvegicus [1]) is reported as “Non-toxic” and the Activity (Rattus norvegicus [2]) is reported as 20%. For the same compound, the MIC (Bacillus subtilis) was 100 µg/mL (≈ 224 µM), the Activity (Rattus norvegicus [3]) was 53% and the Activity (Rattus norvegicus [4]) was 34%. It also gave an Activity (Rattus norvegicus [5]) of 29%, an Activity (Rattus norvegicus [6]) of 23% and an Activity (Rattus norvegicus [7]) of 22%. The MIC (Pseudomonas aeruginosa) was 50 µg/mL (≈ 112 µM), the MIC (Escherichia coli) was 50 µg/mL (≈ 112 µM) and the LD50 at 24 h [8] was greater than 3000 mg/kg. The MIC (Staphylococcus aureus) was 50 µg/mL (≈ 112 µM), the MIC (Micrococcus luteus) was 100 µg/mL (≈ 224 µM) and the Activity (Rattus norvegicus [9]) was 19%. It also gave an Activity (Rattus norvegicus [10]) of 17%, an Activity (Rattus norvegicus [11]) of 13% and an Activity (Rattus norvegicus [12]) of 31%.

For `O=C([O-])Cc1ccccc1Nc1c(Cl)cccc1Cl.[Na+]` [DICLOFENAC SODIUM], the Activity (Rattus norvegicus [13]) was 40%, the Activity (Rattus norvegicus [14]) was 55% and the Activity (Rattus norvegicus [15]) was 73%. For the same compound, the Activity (Rattus norvegicus [1]) was “Toxic”, the Activity (Rattus norvegicus [16]) was 45% and the Activity (Rattus norvegicus [17]) was 44%. For the same compound, the Activity (Rattus norvegicus [18]) was 17%, the Activity (Rattus norvegicus [19]) was 40% and the Activity (Rattus norvegicus [20]) was 46%. The Activity (Rattus norvegicus [21]) was 26% and the Activity (Rattus norvegicus [22]) was 79%.
